Assay results published in ChEMBL document CHEMBL2169868, “Flavone-based novel antidiabetic and antidyslipidemic agents” (J Med Chem, 2012).

What was measured:
Syrian golden hamster [1] = assay: Antidyslipidemic activity in high fructose and high-fat diet fed dyslipidemic Syrian golden hamster model assessed as increase in HDL-cholesterol level at 100 mg/kg/day, po for 7 days; format: functional, Mesocricetus auratus
Summary of the method: (§1)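 Syrian golden hamsters fed high-fructose high-fat diet; oral dosing in 1% gum acacia at 10, 30, 100 mg/kg (or 25 mg/kg) for 7 days, sham control given vehicle; plasma TG, cholesterol, LDL-C, HDL-C, glycerol and NEFA (kits), lipoprotein lipase activity and body weight; % change versus HFD control, six hamsters per group.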

[2] = Elimination half life in Sprague-Dawley rat at 25 mg/kg, po by LC-MS/MS method; format: ADME, organism-based; parameters: dose 25 mg/kg, route oral; settings: in vivo, read-out: beta t1/2 (converted)
Summary of the method: (§2)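 Male Sprague−Dawley rats given a single 25 mg/kg oral dose (aqueous 0.5% methyl cellulose suspension for one compound). Blood drawn from 0.08 to 48 h. LC-MS/MS, linear range 0.78−400 ng/mL.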

Syrian golden hamster [3] = assay: Antidyslipidemic activity in high fructose and high-fat diet fed dyslipidemic Syrian golden hamster model assessed as reduction in cholesterol level at 100 mg/kg/day, po for 7 days; format: functional, Mesocricetus auratus; parameters: scale not given: the % may be the effect or the level left; summary of the method: as §1
Syrian golden hamster [4] = assay: Antidyslipidemic activity in high fructose and high-fat diet fed dyslipidemic Syrian golden hamster model assessed as increase in HDL-cholesterol level at 10 to 100 mg/kg/day for 7 days; format: functional, organism-based; settings: Mesocricetus auratus; summary of the method: as §1
[5] = Mean residence time in Sprague-Dawley rat at 25 mg/kg, po by LC-MS/MS method; format: ADME, organism-based; parameters: dose 25 mg/kg, route oral; settings: in vivo; summary of the method: as §2
Mus musculus [6] = assay: Antidiabetic activity in diabetic C57BL/KsJ db/db mouse model assessed as reduction in postprandial glucose level in hyperglycemia at 3 mg/kg, po measured 2 hrs post dose; format: functional; parameters: scale not given: the % may be the effect or the level left
Summary of the method: (§3)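 db/db mice (C57BL/KsJ, 12−18 weeks, 40−50 g; selected by glucose 200−350 mg/dL) dosed orally daily for 10 consecutive days at 1, 3, 10, 25 or 50 mg/kg; postprandial blood glucose profile recorded on day 6 with food access interrupted; mean % change versus vehicle in 5 animals per group; Student t test.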

Syrian golden hamster [7] = assay: Reduction in body weight in high fructose and high-fat diet fed dyslipidemic Syrian golden hamster model at 30 mg/kg/day, po for 7 days; format: functional, Mesocricetus auratus; parameters: scale not given: the % may be the effect or the level left
Summary of the method: (§4)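 HFD-fed Syrian golden hamsters, six per group, fed a high-fructose diet. Oral dosing in 1% gum acacia for 7 days. Sham group received vehicle. Plasma TG was measured and body weight tracked. Results given as % change versus HFD control.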

Rattus norvegicus = assay: AUC in Sprague-Dawley rat at 2.5 mg/kg, iv by LC-MS/MS method; settings: in vivo
Syrian golden hamster [8] = assay: Antidyslipidemic activity in high fructose and high-fat diet fed dyslipidemic Syrian golden hamster model assessed as reduction in glycerol level at 30 mg/kg/day, po for 7 day, po; format: functional, Mesocricetus auratus; parameters: scale not given: the % may be the effect or the level left; summary of the method: as §1
Syrian golden hamster [9] = assay: Antidyslipidemic activity in high fructose and high-fat diet fed dyslipidemic Syrian golden hamster model assessed as reduction in cholesterol level at 25 mg/kg/day for 7 days; format: functional, Mesocricetus auratus; parameters: scale not given: the % may be the effect or the level left
Syrian golden hamster [10] = assay: Antidyslipidemic activity in high fructose and high-fat diet fed dyslipidemic Syrian golden hamster model assessed as reduction in NEFA level at 30 mg/kg/day, po for 7 day, po; format: functional, Mesocricetus auratus; parameters: scale not given: the % may be the effect or the level left; summary of the method: as §1
Syrian golden hamster [11] = assay: Antidyslipidemic activity in high fructose and high-fat diet fed dyslipidemic Syrian golden hamster model assessed as reduction in LDL-cholesterol level at 10 mg/kg/day, po for 7 day, po; format: functional, Mesocricetus auratus; parameters: scale not given: the % may be the effect or the level left; summary of the method: as §1
Syrian golden hamster [12] = assay: Antidyslipidemic activity in high fructose and high-fat diet fed dyslipidemic Syrian golden hamster model assessed as increase in lipoprotein lipase level at 10 mg/kg/day, po for 7 day, po; format: functional, Mesocricetus auratus; summary of the method: as §1
Mus musculus [13] = assay: Antidyslipidemic activity in diabetic C57BL/KsJ db/db mouse model assessed as increase in plasma HDL-C/cholesterol ratio at 25 mg/kg, po qd for 10 days; format: functional
Summary of the method: (§5)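 db/db mice (blood glucose 200−350, TG 170−250, cholesterol 170−250, HDL-C 32−40 mg/dL) dosed orally at 25 mg/kg daily for 10 days; retro-orbital blood taken on day 11 for plasma TG, cholesterol and HDL-C (and HDL-C/CHOL ratio); mean % change versus vehicle control, 5 mice per group; Student t test.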

Syrian golden hamster [14] = assay: Antidyslipidemic activity in high fructose and high-fat diet fed dyslipidemic Syrian golden hamster model assessed as reduction in cholesterol level at 10 mg/kg/day, po for 7 day, po; format: functional, Mesocricetus auratus; parameters: scale not given: the % may be the effect or the level left; summary of the method: as §1
Syrian golden hamster [15] = assay: Antidyslipidemic activity in high fructose and high-fat diet fed dyslipidemic Syrian golden hamster model assessed as reduction in triglyceride level at 10 mg/kg/day, po for 7 day, po; format: functional, Mesocricetus auratus; parameters: scale not given: the % may be the effect or the level left; summary of the method: as §1
Syrian golden hamster [16] = assay: Antidyslipidemic activity in high fructose and high-fat diet fed dyslipidemic Syrian golden hamster model assessed as reduction in triglyceride level at 30 mg/kg/day, po for 7 day, po; format: functional, Mesocricetus auratus; parameters: scale not given: the % may be the effect or the level left; summary of the method: as §4
Mus musculus [17] = assay: Antidyslipidemic activity in diabetic C57BL/KsJ db/db mouse model assessed as reduction in plasma cholesterol level at 25 mg/kg, po qd for 10 days; format: functional; parameters: scale not given: the % may be the effect or the level left; summary of the method: as §5
[18] = Plasma clearance in Sprague-Dawley rat at 2.5 mg/kg, iv by LC-MS/MS method; format: ADME, organism-based; parameters: dose 2.5 mg/kg, route intravenous
Summary of the method: (§6)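 Male Sprague−Dawley rats given a single 2.5 mg/kg iv dose; one formulation was DMF/PG/water (2:4:4), 0.2 μ filtered. Blood drawn from 0.08 to 48 h. Plasma assayed by LC-MS/MS with linear range 0.78−400 ng/mL.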

[19] = Elimination half life in Sprague-Dawley rat at 2.5 mg/kg, iv by LC-MS/MS method; format: ADME, organism-based; parameters: dose 2.5 mg/kg, route intravenous; settings: in vivo, read-out: beta t1/2 (converted); summary of the method: as §6
[20] = Volume of distribution in Sprague-Dawley rat at 2.5 mg/kg, iv by LC-MS/MS method; format: ADME, organism-based; parameters: dose 2.5 mg/kg, route intravenous; settings: in vivo; summary of the method: as §6
Syrian golden hamster [21] = assay: Antidyslipidemic activity in high fructose and high-fat diet fed dyslipidemic Syrian golden hamster model assessed as reduction in NEFA level at 10 mg/kg/day, po for 7 day, po; format: functional, Mesocricetus auratus; parameters: scale not given: the % may be the effect or the level left; summary of the method: as §1
Syrian golden hamster [22] = assay: Antidyslipidemic activity in high fructose and high-fat diet fed dyslipidemic Syrian golden hamster model assessed as reduction in triglyceride level at 100 mg/kg/day, po for 7 days; format: functional, Mesocricetus auratus; parameters: scale not given: the % may be the effect or the level left; summary of the method: as §4
Syrian golden hamster [23] = assay: Antidyslipidemic activity in high fructose and high-fat diet fed dyslipidemic Syrian golden hamster model assessed as reduction in triglyceride level at 25 mg/kg/day for 7 days; format: functional, Mesocricetus auratus; parameters: scale not given: the % may be the effect or the level left; summary of the method: as §4
Mus musculus [24] = assay: Antidiabetic activity in diabetic C57BL/KsJ db/db mouse model assessed as reduction in postprandial glucose level in hyperglycemia at 1 mg/kg, po measured 2 hrs post dose; format: functional; parameters: scale not given: the % may be the effect or the level left; summary of the method: as §3
Mus musculus [25] = assay: Antidiabetic activity in diabetic C57BL/KsJ db/db mouse model assessed as improvement in glucose tolerance in hyperglycemia at 100 mg/kg, po measured 2 hrs post dose; format: functional
Mus musculus [26] = assay: Antidyslipidemic activity in diabetic C57BL/KsJ db/db mouse model assessed as reduction in plasma triglyceride level at 25 mg/kg, po qd for 10 days; format: functional; parameters: scale not given: the % may be the effect or the level left; summary of the method: as §5
Syrian golden hamster [27] = assay: Antidyslipidemic activity in high fructose and high-fat diet fed dyslipidemic Syrian golden hamster model assessed as reduction in cholesterol level at 10 to 100 mg/kg/day for 7 days; format: functional, organism-based; settings: Mesocricetus auratus; summary of the method: as §1
Syrian golden hamster [28] = assay: Antidyslipidemic activity in high fructose and high-fat diet fed dyslipidemic Syrian golden hamster model assessed as increase in HDL-cholesterol level at 10 mg/kg/day, po for 7 day, po; format: functional, Mesocricetus auratus; summary of the method: as §1
[29] = Plasma clearance in Sprague-Dawley rat at 25 mg/kg, po by LC-MS/MS method; format: ADME, organism-based; parameters: dose 25 mg/kg, route oral; summary of the method: as §2
Syrian golden hamster [30] = assay: Antidyslipidemic activity in high fructose and high-fat diet fed dyslipidemic Syrian golden hamster model assessed as increase in lipoprotein lipase level at 100 mg/kg/day, po for 7 days; format: functional, Mesocricetus auratus; summary of the method: as §1

CC(C)(C)NC[C@H](O)COc1ccc2c(=O)cc(-c3cc(OCc4ccccc4)cc(OCc4ccccc4)c3)oc2c1
Activity (Syrian golden hamster [1]): 27.9% | half-life [2]: 19.8 h | Activity (Syrian golden hamster [3]): 50.7% | Activity (Syrian golden hamster [4]): Dose-dependent effect | MRT [5]: 30.3 h | Activity (Mus musculus [6]): 22.1% | Activity (Syrian golden hamster [7]): 10.2% | AUC (Rattus norvegicus): 666 ng·h/mL | Activity (Syrian golden hamster [8]): 25.7% | Activity (Syrian golden hamster [9]): 24.4% | Activity (Syrian golden hamster [10]): 26.3% | Activity (Syrian golden hamster [11]): 21.1% | Activity (Syrian golden hamster [12]): 13.2% | Percent increase in HDL-C/cholesterol ratio vs vehicle (Mus musculus [13]): 92.5 | Activity (Syrian golden hamster [14]): 13.8% | Activity (Syrian golden hamster [15]): 21.2% | Activity (Syrian golden hamster [16]): 39.8% | Activity (Mus musculus [17]): 30.7% | clearance [18]: 62 mL/min/kg | half-life [19]: 10.1 h | Vd [20]: 50.3 L/kg | Activity (Syrian golden hamster [21]): 13.1% | Activity (Syrian golden hamster [22]): 76.3% | Activity (Syrian golden hamster [23]): 34.7% | Activity (Mus musculus [24]): 14.8% | Activity (Mus musculus [25]): 59.4% | Activity (Mus musculus [26]): 27.4% | Activity (Syrian golden hamster [27]): Dose-dependent effect | Activity (Syrian golden hamster [28]): 9.37% | CL/F [29]: 62.5 mL/min/kg | Activity (Syrian golden hamster [30]): 69.7%
